The subject of test [1] is Cryptococcus neoformans. The test can be described thus: Antifungal activity against Cryptococcus neoformans WP assessed as reduction in cell viability at 1.9 uM after 6 to 72 hrs by MTT assay. The format is functional.
In test [2] the test system is Cryptococcus neoformans. The test can be described thus: Antifungal activity against Cryptococcus neoformans CN31 assessed as reduction in cell viability at 1.9 uM after 6 to 72 hrs by MTT assay. The format is functional.
Test [3] relates to Cryptococcus neoformans. Briefly: Antifungal activity against Cryptococcus neoformans 5396 assessed as reduction in cell viability at 1.9 uM after 6 to 72 hrs by MTT assay. The format is functional.
The test system of test [4] is Cryptococcus neoformans. Briefly: Antifungal activity against Cryptococcus neoformans 96806 assessed as reduction in cell viability at 1.9 uM after 6 to 72 hrs by MTT assay. The format is functional.
The subject of test [5] is Cryptococcus neoformans. Briefly: Antifungal activity against Cryptococcus neoformans 28JF assessed as reduction in cell viability at 1.9 uM after 6 to 72 hrs by MTT assay. The format is functional.
Test [6] deals with Cryptococcus neoformans. The test can be described thus: Antifungal activity against Cryptococcus neoformans ATCC 62066 assessed as reduction in cell viability at 1.9 uM after 6 to 72 hrs by MTT assay. The format is functional.
Test [7] deals with Cryptococcus neoformans. Briefly: Antifungal activity against Cryptococcus neoformans VM-MCMMPI assessed as reduction in cell viability at 0.12 uM after 6 to 72 hrs by MTT assay. The format is functional.
Test [8] has as its system Cryptococcus neoformans. The test can be described thus: Antifungal activity against Cryptococcus neoformans ATCC 24067 assessed as reduction in cell viability at 0.12 uM after 6 to 72 hrs by MTT assay. The format is functional.
For test [9], the system named is Cryptococcus neoformans. Briefly: Antifungal activity against Cryptococcus neoformans 5396 assessed as reduction in cell viability at 0.12 uM after 6 to 72 hrs by MTT assay. The format is functional.
The test system of test [10] is Cryptococcus gattii species complex. The test can be described thus: Antifungal activity against Cryptococcus gattii 196L/03 assessed as reduction in cell viability at 0.12 uM after 6 to 72 hrs by MTT assay. The format is functional, Cryptococcus bacillisporus.
The test system is the same in test [11]. The test can be described thus: Post-antifungal activity against Cryptococcus gattii L27/01 assessed as organism required time to achieve cell population of 10^4 cells/ml at 0.11 uM treated for 1 hr by MTT assay. The format is functional, Cryptococcus bacillisporus.
Test [12] relates to Cryptococcus neoformans. Briefly: Antifungal activity against Cryptococcus neoformans ATCC 62066 assessed as reduction in cell viability at 0.12 uM after 6 to 72 hrs by MTT assay. The format is functional.
Test [13] relates to Cryptococcus gattii species complex. The test can be described thus: Antifungal activity against Cryptococcus gattii L27/01 assessed as reduction in cell viability at 0.12 uM after 6 to 72 hrs by MTT assay. The format is functional, Cryptococcus bacillisporus.
Test [14] concerns Cryptococcus neoformans. The test can be described thus: Antifungal activity against Cryptococcus neoformans LMM820 assessed as reduction in cell viability at 0.12 uM after 6 to 72 hrs by MTT assay. The format is functional.
The subject of test [15] is Cryptococcus neoformans. The test can be described thus: Antifungal activity against Cryptococcus neoformans CN31 assessed as reduction in cell viability at 0.12 uM after 6 to 72 hrs by MTT assay. The format is functional.
For test [16], the system named is Cryptococcus gattii species complex. Briefly: Antifungal activity against Cryptococcus gattii L28/02 assessed as reduction in cell viability at 0.12 uM after 6 to 72 hrs by MTT assay. The format is functional, Cryptococcus bacillisporus.
For test [17] the test system is unchanged. Briefly: Antifungal activity against Cryptococcus gattii 23/10993 assessed as reduction in cell viability at 0.12 uM after 6 to 72 hrs by MTT assay. The format is functional, Cryptococcus bacillisporus.
Test [18] has the same test system. The test can be described thus: Antifungal activity against Cryptococcus gattii LMM818 assessed as reduction in cell viability at 26 uM after 6 to 72 hrs by MTT assay. The format is functional, Cryptococcus bacillisporus. In short, it runs like this:
(§1)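 Time-kill setup: colonies from two 48 h, 35°C SDA passages were suspended in saline to 70% transmittance at 530 nm. They were then diluted to 1-5 x10^3 cells/mL in RPMI with L-glutamine buffered to pH 7.0 with 0.165 M MOPS. Plates were incubated at 35°C for 0-72 h, then MTT (5.0 mg/mL) was added for 3 h. After isopropanol, absorbance was read at 490 nm. Drug-free controls were included, results were confirmed by SDA colony counts, and assays were run in triplicate.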

Test [19] shares this test system. The test can be described thus: Antifungal activity against Cryptococcus gattii 1913ER assessed as reduction in cell viability at 26 uM after 6 to 72 hrs by MTT assay. The format is functional, Cryptococcus bacillisporus. In short, it runs like this:
as §1

The subject of test [20] is Cryptococcus neoformans. Briefly: Antifungal activity against Cryptococcus neoformans WP assessed as reduction in cell viability at 26 uM after 6 to 72 hrs by MTT assay. The format is functional. In short, it runs like this:
as §1

In test [21] the test system is Cryptococcus neoformans. The test can be described thus: Antifungal activity against Cryptococcus neoformans LMM820 assessed as reduction in cell viability at 26 uM after 6 to 72 hrs by MTT assay. The format is functional. In short, it runs like this:
as §1

Test [22] relates to Cryptococcus gattii species complex. The test can be described thus: Antifungal activity against Cryptococcus gattii 547/OTTI-97-PI-10 assessed as reduction in cell viability at 26 uM after 6 to 72 hrs by MTT assay. The format is functional, Cryptococcus bacillisporus. The procedure, abridged:
as §1

For test [23] the test system is unchanged. The test can be described thus: Antifungal activity against Cryptococcus gattii 23/10993 assessed as reduction in cell viability at 26 uM after 6 to 72 hrs by MTT assay. The format is functional, Cryptococcus bacillisporus. In short, it runs like this: as §1
The test system of test [24] is Cryptococcus neoformans. Briefly: Antifungal activity against Cryptococcus neoformans ATCC 24067 assessed as reduction in cell viability at 26 uM after 6 to 72 hrs by MTT assay. The format is functional. The procedure, abridged:
as §1

Test [25] has as its system Cryptococcus neoformans. Briefly: Antifungal activity against Cryptococcus neoformans 5396 assessed as reduction in cell viability at 26 uM after 6 to 72 hrs by MTT assay. The format is functional. In short, it runs like this:
as §1

In test [26] the test system is Cryptococcus neoformans. The test can be described thus: Antifungal activity against Cryptococcus neoformans ATCC 62066 assessed as reduction in cell viability at 26 uM after 6 to 72 hrs by MTT assay. The format is functional. In short, it runs like this: as §1
Test [27] has as its system Cryptococcus neoformans. The test can be described thus: Antifungal activity against Cryptococcus gattii ATCC 24065 assessed as reduction in cell viability at 26 uM after 6 to 72 hrs by MTT assay. The format is functional, Cryptococcus bacillisporus. The procedure, abridged: as §1
Test [28] relates to Cryptococcus gattii species complex. Briefly: Antifungal activity against Cryptococcus gattii L28/02 assessed as reduction in cell viability at 26 uM after 6 to 72 hrs by MTT assay. The format is functional, Cryptococcus bacillisporus. In short, it runs like this: as §1
Test [29] concerns Cryptococcus neoformans. Briefly: Antifungal activity against Cryptococcus neoformans CN31 assessed as reduction in cell viability at 26 uM after 6 to 72 hrs by MTT assay. The format is functional. In short, it runs like this: as §1
The test system of test [30] is Cryptococcus neoformans. Briefly: Antifungal activity against Cryptococcus neoformans ATCC 28957 assessed as reduction in cell viability at 26 uM after 6 to 72 hrs by MTT assay. The format is functional. In short, it runs like this: as §1
For test [31], the system named is Cryptococcus gattii species complex. Briefly: Antifungal activity against Cryptococcus gattii L27/01 assessed as reduction in cell viability at 26 uM after 6 to 72 hrs by MTT assay. The format is functional, Cryptococcus bacillisporus. The procedure, abridged:
as §1

The test system is the same in test [32]. The test can be described thus: Antifungal activity against Cryptococcus gattii 196L/03 assessed as reduction in ergosterol content at MIC after 24 hrs by spectrophotometric analysis in presence of amphotericin B. The format is functional, organism-based. Conditions: Cryptococcus bacillisporus. The procedure, abridged: (§2)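 Pellet washed and weighed, then saponified in 25% ethanolic KOH at 85°C for 1 h. Extracted with water and n-heptane, read at 282 and 230 nm. Ergosterol taken from a standard curve and expressed as % of growth control.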

Test [33] has as its system Cryptococcus neoformans. The test can be described thus: Antifungal activity against Cryptococcus neoformans ATCC 28957 assessed as reduction in cell viability at 0.9 uM after 6 to 72 hrs by MTT assay. The format is functional.
The subject of test [34] is Cryptococcus neoformans. The test can be described thus: Antifungal activity against Cryptococcus neoformans VM-MCMMPI assessed as reduction in cell viability at 0.9 uM after 6 to 72 hrs by MTT assay. The format is functional.
Test [35] relates to Cryptococcus gattii species complex. The test can be described thus: Antifungal activity against Cryptococcus gattii L27/01 assessed as reduction in ergosterol content at MIC after 24 hrs by spectrophotometric analysis in presence of amphotericin B. The format is functional, organism-based. To be noted: Cryptococcus bacillisporus. The procedure, abridged: as §2
The test system of test [36] is Cryptococcus neoformans. Briefly: Antifungal activity against Cryptococcus neoformans F10 assessed as reduction in cell viability at 0.9 uM after 6 to 72 hrs by MTT assay. The format is functional.

The structures appear in SMILES notation. Activity calls are given as the source filed them. No cut-off for these calls is given here.

As for `C(=N\Nc1nc(-c2ccccc2)cs1)/C1CCCCC1`, the Activity in [1], in test [2], in [3], in test [4], in test [5] and in [6] was 90% each time.

As to `C[C@@H]1[C@H](O)[C@@H](C)/C=C/C=C/C=C/C=C/C=C/C=C/C=C/[C@H](O[C@@H]2O[C@H](C)[C@@H](O)[C@H](N)[C@@H]2O)C[C@@H]2O[C@](O)(C[C@@H](O)C[C@@H](O)[C@H](O)CC[C@@H](O)C[C@@H](O)CC(=O)O[C@H]1C)C[C@H](O)[C@H]2C(=O)O` [AMPHOTERICIN B], the Activity in test [7], in [8], in [9], in test [10], in [12] and in test [13] was 90% each time. Also, the Activity in [14], in [15], in test [16] and in [17] was 90% in each case. Moreover, in [11], the Time amounted to 2.65 h.

For `OC(Cn1cncn1)(Cn1cncn1)c1ccc(F)cc1F` [FLUCONAZOLE], the Activity in test [18], in [19], in [20], in test [21], in test [22] and in test [23] was 80% each time. Besides, the Activity in test [24], in test [25], in test [26], in test [27], in [28] and in test [29] was 80% in each case. For the same compound, the Activity in [30] and in [31] was 80% in each case.

In the case of `COc1ccc(-c2csc(N/N=C(\C)CCO)n2)cc1`, the result in [32] and in test [35] was inactive. For the same compound, the Activity in [33], in test [34] and in test [36] was 90% in each case.

For the origin of these results see ChEMBL document CHEMBL3616437, “Thiazole compounds with activity against Cryptococcus gattii and Cryptococcus neoformans in vitro” (Eur J Med Chem, 2015).
